{
  "source": "ChEMBL document CHEMBL1148178",
  "about": "“Dicranin, an antimicrobial and 15-lipoxygenase inhibitor from the moss Dicranum scoparium” (1993)",
  "key": {"[1]": {"system": "Geobacillus stearothermophilus", "experiment": "Antibacterial activity against Bacillus stearothermophilus NCA 1518 at 500 ug/disk after 24 hrs by disk diffusion assay", "assay_type": "functional", "conditions": "read-out: Diameter of inhibition zone", "procedure,_shortened": "(§1)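 Sterile 6 mm filter-paper disc bearing sample set in the centre of a Petri dish of 15 ml plate count agar. Overlaid with 3 ml soft nutrient agar (nutrient broth + 0.7% agar) seeded with 1% of a 16–18 h culture of the test strain. Read-out is the diameter of the growth-free zone around the disc.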"}, "[2]": {"system": "Bacillus cereus", "experiment": "Bactericidal activity against Bacillus cereus NCIB 3329 at 10 ug/ml by liquid culture assay", "assay_type": "functional, organism-based", "procedure,_shortened": "(§2)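 Wells hold brain heart infusion (200 µl) plus 50 µl inoculum at 10³–10⁵ cfu/ml, with dicranin added as the sodium salt in water (10–200 μg/ml tested). Cultures are incubated at the strain's optimal growth temperature. Duplicate 100 µl samples are taken at 0, 2, 4, 6, 8 and 24 h, diluted in tryptone salt to 10–500 bacteria/plate, plated on plate count agar, and colonies counted after 24 h.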"}, "[3]": {"system": "Bacillus cereus", "experiment": "Bactericidal activity against Bacillus cereus NCIB 3329 at 150 ug/ml by liquid culture assay", "assay_type": "functional, organism-based", "procedure,_shortened": "as §2"}, "[4]": {"system": "Bacillus subtilis", "experiment": "Antibacterial activity against Bacillus subtilis NCIB 3610 at 500 ug/disk after 24 hrs by disk diffusion assay", "assay_type": "functional", "conditions": "read-out: Diameter of inhibition zone", "procedure,_shortened": "as §1"}, "[5]": {"system": "Bacillus cereus", "experiment": "Antibacterial activity against Bacillus cereus NCIB 3329 at 100 ug/disk after 24 hrs by disk diffusion assay", "assay_type": "functional", "conditions": "read-out: Diameter of inhibition zone", "procedure,_shortened": "as §1"}, "[6]": {"system": "Bacillus cereus", "experiment": "Antibacterial activity against Bacillus cereus NCIB 3329 at 50 ug/disk after 24 hrs by disk diffusion assay", "assay_type": "functional", "conditions": "read-out: Diameter of inhibition zone", "procedure,_shortened": "as §1"}, "[7]": {"system": "Staphylococcus aureus", "experiment": "Antibacterial activity against Staphylococcus aureus T-AQ 49/YF29 at 75 ug/disk after 24 hrs by disk diffusion assay", "assay_type": "functional", "conditions": "read-out: Diameter of inhibition zone", "procedure,_shortened": "as §1"}, "[8]": {"system": "Staphylococcus aureus", "experiment": "Antibacterial activity against Staphylococcus aureus T-AQ 49/YF29 at 125 ug/disk after 24 hrs by disk diffusion assay", "assay_type": "functional", "conditions": "read-out: Diameter of inhibition zone", "procedure,_shortened": "as §1"}, "[9]": {"system": "Bacillus subtilis", "experiment": "Antibacterial activity against Bacillus subtilis NCIB 3610 at 1000 ug/disk after 24 hrs by disk diffusion assay", "assay_type": "functional", "conditions": "read-out: Diameter of inhibition zone", "procedure,_shortened": "as §1"}, "[10]": {"system": "Geobacillus stearothermophilus", "experiment": "Antibacterial activity against Bacillus stearothermophilus NCA 1518 at 10 ug/disk after 24 hrs by disk diffusion assay", "assay_type": "functional", "conditions": "read-out: Diameter of inhibition zone", "procedure,_shortened": "as §1"}, "[11]": {"system": "Bacillus subtilis", "experiment": "Antibacterial activity against Bacillus subtilis NCIB 3610 at 10 ug/disk after 24 hrs by disk diffusion assay", "assay_type": "functional", "conditions": "read-out: Diameter of inhibition zone", "procedure,_shortened": "as §1"}, "[12]": {"system": "Enterococcus faecalis", "experiment": "Antibacterial activity against Streptococcus faecalis NCIB 775 at 50 ug/disk after 24 hrs by disk diffusion assay", "assay_type": "functional", "conditions": "read-out: Diameter of inhibition zone", "procedure,_shortened": "(§3)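 Test material loaded onto 6 mm sterile filter-paper discs. Each disc sits at the centre of a plate of 15 ml plate count agar overlaid with 3 ml soft nutrient agar (nutrient broth + 0.7% agar) carrying 1% of a 16–18 h culture. Activity is read as the diameter of the no-growth zone around the disc.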"}, "[13]": {"system": "Staphylococcus aureus", "experiment": "Antibacterial activity against Staphylococcus aureus T-AQ 49/YF29 at 100 ug/disk after 24 hrs by disk diffusion assay", "assay_type": "functional", "conditions": "read-out: Diameter of inhibition zone", "procedure,_shortened": "as §1"}, "[14]": {"system": "Geobacillus stearothermophilus", "experiment": "Antibacterial activity against Bacillus stearothermophilus NCA 1518 at 125 ug/disk after 24 hrs by disk diffusion assay", "assay_type": "functional", "conditions": "read-out: Diameter of inhibition zone", "procedure,_shortened": "as §1"}, "[15]": {"system": "Geobacillus stearothermophilus", "experiment": "Antibacterial activity against Bacillus stearothermophilus NCA 1518 at 75 ug/disk after 24 hrs by disk diffusion assay", "assay_type": "functional", "conditions": "read-out: Diameter of inhibition zone", "procedure,_shortened": "as §1"}, "[16]": {"system": "Enterococcus faecalis", "experiment": "Antibacterial activity against Streptococcus faecalis NCIB 775 at 25 ug/disk after 24 hrs by disk diffusion assay", "assay_type": "functional", "conditions": "read-out: Diameter of inhibition zone", "procedure,_shortened": "as §3"}, "[17]": {"system": "Geobacillus stearothermophilus", "experiment": "Antibacterial activity against Bacillus stearothermophilus NCA 1518 at 250 ug/disk after 24 hrs by disk diffusion assay", "assay_type": "functional", "conditions": "read-out: Diameter of inhibition zone", "procedure,_shortened": "as §1"}, "[18]": {"system": "Bacillus cereus", "experiment": "Antibacterial activity against Bacillus cereus NCIB 3329 at 250 ug/disk after 24 hrs by disk diffusion assay", "assay_type": "functional", "conditions": "read-out: Diameter of inhibition zone", "procedure,_shortened": "as §1"}, "[19]": {"system": "Geobacillus stearothermophilus", "experiment": "Bactericidal activity against sBacillus stearothermophilus NCA 1518 at 200 ug/ml by liquid culture assay", "assay_type": "functional, organism-based", "procedure,_shortened": "as §2"}, "[20]": {"system": "Geobacillus stearothermophilus", "experiment": "Antibacterial activity against Bacillus stearothermophilus NCA 1518 at 1000 ug/disk after 24 hrs by disk diffusion assay", "assay_type": "functional", "conditions": "read-out: Diameter of inhibition zone", "procedure,_shortened": "as §1"}, "[21]": {"system": "Bacillus subtilis", "experiment": "Antibacterial activity against Bacillus subtilis NCIB 3610 at 125 ug/disk after 24 hrs by disk diffusion assay", "assay_type": "functional", "conditions": "read-out: Diameter of inhibition zone", "procedure,_shortened": "as §1"}, "[22]": {"system": "Bacillus cereus", "experiment": "Antibacterial activity against Bacillus cereus NCIB 3329 at 25 ug/disk after 24 hrs by disk diffusion assay", "assay_type": "functional", "conditions": "read-out: Diameter of inhibition zone", "procedure,_shortened": "as §1"}, "[23]": {"system": "Pseudomonas putida", "experiment": "Antibacterial activity against Pseudomonas putida T-AQ 18/YF18 at 1 mg/disk after 24 hrs by disk diffusion assay", "assay_type": "functional, organism-based", "procedure,_shortened": "as §1"}, "[24]": {"system": "Geobacillus stearothermophilus", "experiment": "Antibacterial activity against Bacillus stearothermophilus NCA 1518 after 24 hrs by disk diffusion assay", "assay_type": "functional, organism-based", "procedure,_shortened": "as §1"}, "[25]": {"system": "Bacillus subtilis", "experiment": "Antibacterial activity against Bacillus subtilis NCIB 3610 at 75 ug/disk after 24 hrs by disk diffusion assay", "assay_type": "functional", "conditions": "read-out: Diameter of inhibition zone", "procedure,_shortened": "as §1"}, "[26]": {"system": "Pseudomonas aeruginosa", "experiment": "Antibacterial activity against Pseudomonas aeruginosa ATCC 10145 at 1 mg/disk after 24 hrs by disk diffusion assay", "assay_type": "functional, organism-based", "procedure,_shortened": "as §1"}},
  "note": "The source made the active and inactive calls. No cut-off for these calls is given here.",
  "data": [
    {"smiles": "CC/C=C\\C/C=C\\C/C=C\\CC#CCCCCC(=O)O", "note": "[DICRANIN]", "values": [
      {"measurement": "zone of inhibition at 500 µg/disc", "setting": "[1]", "value": 32, "unit": "mm"},
      {"measurement": "Activity", "setting": "[2]", "value": "inactive"},
      {"measurement": "Activity", "setting": "[3]", "value": "Active"},
      {"measurement": "zone of inhibition at 500 µg/disc", "setting": "[4]", "value": 19, "unit": "mm"},
      {"measurement": "zone of inhibition at 100 µg/disc", "setting": "[5]", "value": 15, "unit": "mm"},
      {"measurement": "zone of inhibition at 50 µg/disc", "setting": "[6]", "value": 10, "unit": "mm"},
      {"measurement": "zone of inhibition at 75 µg/disc", "setting": "[7]", "value": 12, "unit": "mm"},
      {"measurement": "zone of inhibition at 125 µg/disc", "setting": "[8]", "value": 17, "unit": "mm"},
      {"measurement": "zone of inhibition at 1000 µg/disc", "setting": "[9]", "value": 20, "unit": "mm"},
      {"measurement": "zone of inhibition at 10 µg/disc", "setting": "[10]", "value": 0, "unit": "mm"},
      {"measurement": "zone of inhibition at 10 µg/disc", "setting": "[11]", "value": 0, "unit": "mm"},
      {"measurement": "zone of inhibition at 50 µg/disc", "setting": "[12]", "value": 12, "unit": "mm"},
      {"measurement": "zone of inhibition at 100 µg/disc", "setting": "[13]", "value": 16, "unit": "mm"},
      {"measurement": "zone of inhibition at 125 µg/disc", "setting": "[14]", "value": 17, "unit": "mm"},
      {"measurement": "zone of inhibition at 75 µg/disc", "setting": "[15]", "value": 14, "unit": "mm"},
      {"measurement": "zone of inhibition at 25 µg/disc", "setting": "[16]", "value": 10, "unit": "mm"},
      {"measurement": "zone of inhibition at 250 µg/disc", "setting": "[17]", "value": 26, "unit": "mm"},
      {"measurement": "zone of inhibition at 250 µg/disc", "setting": "[18]", "value": 19, "unit": "mm"},
      {"measurement": "Activity", "setting": "[19]", "value": "Active"},
      {"measurement": "zone of inhibition at 1000 µg/disc", "setting": "[20]", "value": 35, "unit": "mm"},
      {"measurement": "zone of inhibition at 125 µg/disc", "setting": "[21]", "value": 14, "unit": "mm"},
      {"measurement": "zone of inhibition at 25 µg/disc", "setting": "[22]", "value": 9, "unit": "mm"},
      {"measurement": "Activity", "setting": "[23]", "value": "inactive"},
      {"measurement": "Activity", "setting": "[24]", "value": "Active"},
      {"measurement": "zone of inhibition at 75 µg/disc", "setting": "[25]", "value": 13, "unit": "mm"},
      {"measurement": "Activity", "setting": "[26]", "value": "inactive"}
    ]}
  ]
}
